# Laboratory results from paper PMC10404122 (Drug Design, Development and Therapy, 2023).
# Legend:
# [1] = Population pharmacokinetic model; assay type: in vivo, human; conditions: ICU patients, iv, 304 samples from 108 patients, two-compartment model
# How it was run: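 NONMEM fit with FOCE with interaction. One- vs two-compartment chosen by goodness-of-fit plots. Covariates tested: sex, age, weight, ALB, Scr, Cockcroft-Gault Ccr, CKD-EPI eGFR, CRRT, APACHE II. Forward inclusion at P < 0.05 (ΔOFV −3.84), backward elimination at P < 0.001 (ΔOFV −10.828). Robustness checked with 1000 bootstrap resamples (median, 2.5–97.5 percentiles). VPC, NPDE and external-set MPE/RMSE also run.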
# [2] = Stability of plasma samples; assay type: in vitro ADME; conditions: human plasma (EDTA), −20 °C, HPLC-MS/MS of A2-2
# [3] = plasma concentration; cited from earlier work
# [4] = cited from earlier work
# [5] = cited from earlier work; remark: listed apart in the source
substance,measurement,setting,value
teicoplanin,"Q, inter-compartmental clearance, final model estimate",[1],3.08 L/h
same,"Vc, volume of the central compartment, final model estimate",[1],14.4 L
same,"Vp, volume of the peripheral compartment, final model estimate",[1],51.6 L
same,time for which plasma samples were found to be stable,[2],at least 41 days
same,concentration inducing adverse effects: thrombocytopenia,[3],≥ 40000 ng/mL
same,plasma protein binding rate,[4],over 90%
same,patients in whom the standard dosing regimen was insufficient to achieve 10 mg/L,"[5]; 400 mg q12h×3, 400 mg qd, within the initial three days",more than 50%
same,elimination half-life,[5],169 h
